Reference: ChEMBL document CHEMBL1137007, “Synthesis of 4-substituted pyrido[2,3-d]pyrimidin-4(1H)-one as analgesic and anti-inflammatory agents” (Bioorg Med Chem Lett, 2009)

Legend:
Mus musculus [1] = test: Analgesic activity in Wister albino mice at 20 mg/kg, po after 2 hrs by tail-flick test
Rattus norvegicus [2] = test: Antiinflammatory activity in rat assessed as inhibition of carrageenan-induced paw oedema at 20 mg/kg, po after 3 hrs; type: functional; set-up: scale not given: the % may be the effect or the level left
Method in brief: (§1)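 Rats, six per group, were dosed orally (10 or 20 mg/kg, suspension in 1% carboxymethyl cellulose) before carrageenan paw injection. Paw volume was read by mercury-displacement plethysmography just before and 30 min, 1, 2 and 3 h after carrageenan. %inhibition = 100[1 − (a − x)/(b − y)], with the test group's pre/post volumes set against the vehicle control group's. Reported as mean ± SEM (n = 6) with ANOVA.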

Mus musculus [3] = test: Analgesic activity in Wister albino mice at 10 mg/kg, po after 3 hrs by tail-flick test
Mus musculus [4] = test: Analgesic activity in Wister albino mice at 10 mg/kg, po after 30 mins by tail-flick test
Rattus norvegicus [5] = test: Antiinflammatory activity in rat assessed as inhibition of carrageenan-induced paw oedema at 10 mg/kg, po after 30 mins; type: functional; set-up: scale not given: the % may be the effect or the level left
Method in brief: as §1

Rattus norvegicus [6] = test: Toxicity in Wistar albino rat assessed as ulcer index at 20 mg/kg, ip administered once daily for 3 days; type: organism-based; set-up: dose 20 mg/kg, route intraperitoneal; details: in vivo, 72 h
Method in brief: (§2)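 Wistar albino rats of either sex (150–200 g), six per group, housed at 25 °C, 45–55% RH, 12-h light/dark cycle and acclimatized one week. Dosing was intraperitoneal as a suspension in 10% v/v Tween-80, with a vehicle-only control group. Animals were fasted 36 h, then pylorus-ligated (Shay method) on day 4 and sacrificed 4 h later for ulcer index. Values are mean ± SEM (n = 6), analysed by one-way ANOVA.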

Rattus norvegicus [7] = test: Antiinflammatory activity in rat assessed as inhibition of carrageenan-induced paw oedema at 20 mg/kg, po after 2 hrs; type: functional; set-up: scale not given: the % may be the effect or the level left
Method in brief: as §1

Rattus norvegicus [8] = test: Antiinflammatory activity in rat assessed as inhibition of carrageenan-induced paw oedema at 20 mg/kg, po after 1 hr; type: functional; set-up: scale not given: the % may be the effect or the level left
Method in brief: as §1

Mus musculus [9] = test: Analgesic activity in Wister albino mouse at 20 mg/kg, po after 1 hr by tail-flick test
Mus musculus [10] = test: Analgesic activity in Wister albino mice at 10 mg/kg, po after 1 hr by tail-flick test
Rattus norvegicus [11] = test: Antiinflammatory activity in rat assessed as inhibition of carrageenan-induced paw oedema at 10 mg/kg, po after 1 hr; type: functional; set-up: scale not given: the % may be the effect or the level left
Method in brief: as §1

Mus musculus [12] = test: Analgesic activity in Wister albino mice at 10 mg/kg, po after 2 hrs by tail-flick test
Mus musculus [13] = test: Analgesic activity in Wister albino mice at 20 mg/kg, po after 30 mins by tail-flick test
Rattus norvegicus [14] = test: Antiinflammatory activity in rat assessed as inhibition of carrageenan-induced paw oedema at 10 mg/kg, po after 3 hrs; type: functional; set-up: scale not given: the % may be the effect or the level left
Method in brief: as §1

Mus musculus [15] = test: Analgesic activity in Wister albino mice at 20 mg/kg, po after 3 hrs by tail-flick test
Rattus norvegicus [16] = test: Antiinflammatory activity in rat assessed as inhibition of carrageenan-induced paw oedema at 10 mg/kg, po after 2 hrs; type: functional; set-up: scale not given: the % may be the effect or the level left
Method in brief: as §1

Rattus norvegicus [17] = test: Antiinflammatory activity in rat assessed as inhibition of carrageenan-induced paw oedema at 20 mg/kg, po after 30 mins; type: functional; set-up: scale not given: the % may be the effect or the level left
Method in brief: as §1

Rattus norvegicus [18] = test: Toxicity in Wistar albino rat assessed as ulcer index at 200 mg/kg, ip administered once daily for 3 days; type: organism-based; set-up: dose 200 mg/kg, route intraperitoneal; details: in vivo, 72 h
Method in brief: as §2

Row | Structure (SMILES) | Activity (Mus musculus [1]) [%] | Activity (Rattus norvegicus [2]) [%] | Activity (Mus musculus [3]) [%] | Activity (Mus musculus [4]) [%] | Activity (Rattus norvegicus [5]) [%] | UI (Rattus norvegicus [6]) | Activity (Rattus norvegicus [7]) [%] | Activity (Rattus norvegicus [8]) [%] | Activity (Mus musculus [9]) [%] | Activity (Mus musculus [10]) [%] | Activity (Rattus norvegicus [11]) [%] | Activity (Mus musculus [12]) [%] | Activity (Mus musculus [13]) [%] | Activity (Rattus norvegicus [14]) [%] | Activity (Mus musculus [15]) [%] | Activity (Rattus norvegicus [16]) [%] | Activity (Rattus norvegicus [17]) [%] | UI (Rattus norvegicus [18])
1 | N#Cc1c(N)nc2[nH]c(=S)[nH]c(=O)c2c1-c1ccc(N2CCCCC2)cc1 | 69 | 36 | 39 | 46 | 35 | 0.58 | 51 | 49 | 64 | 51 | 37 | 55 | 63 | 29 | 47 | 45 | 45 | 
2 | CC(=O)Oc1ccccc1C(=O)O [ASPIRIN] |  |  |  |  |  |  |  |  |  |  |  |  |  |  |  |  |  | 1.73
